According to article PMC4832855 (Cancer Science, 2016):

Key:
[1] = system: patients with advanced solid tumors; experiment: Phase I first-in-human study: pharmacodynamics; assay type: in vivo
Method in brief: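 Open-label 3+3 dose-escalation/de-escalation study. After a 1-week observation period, the test compound was given orally once daily, continuously, after an overnight fast. On pharmacodynamic sampling days, fasting continued until 2 h post-dose. Plasma glucose and insulin were sampled between days 1 and 29, at pre-dose and at 1, 2 and 24 h post-dose. Only the fasting time points were evaluable.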

[2] = Pharmacokinetic study in mice, single oral dose; assay type: in vivo, mouse; conditions: for Mean area under the plasma concentration–time curve from time 0 to 24 h / Mean maximum plasma concentration: male SCID mice
Method in brief: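 Single oral dose of 2, 10 or 20 mg/kg to male mice; plasma sampled over 0–24 h; Cmax, Tmax, elimination half-life and AUC0–24 reported as mean ± SD, n = 3.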

[3] = system: patients with advanced solid tumors; experiment: Phase I first-in-human study: safety, tolerability, DLT, MTD; assay type: in vivo
Method in brief: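 Open-label 3+3 dose-escalation/de-escalation; oral once-daily dosing under overnight fasting for 28 days, 1-week observation, then continuous; AEs graded by CTCAE v3.0 with attribution; DLTs included grade 3 fasting hyperglycemia, grade 3 non-fasting hyperglycemia >4 h, grade 4 hyperglycemia, grade ≥2 cardiac toxicity, other grade ≥3 non-hematologic events, grade 4 neutropenia >7 days, grade 4 thrombocytopenia.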

[4] = system: human multiple myeloma cell lines (KMS‐12‐BM, LP‐1, NCI‐H929); experiment: Anti-proliferative activity; assay type: cell-based; conditions: 72 h
[5] = system: panel of human malignant cell lines; experiment: Correlation of antiproliferative activity with anti‐IGF‐1 antibody KM1468; assay type: cell-based; conditions: range of human malignant cell lines (Fig. S1a)
[6] = system: Btc; experiment: Kinase inhibition profiling at 100 nmol/L; assay type: biochemical, human
[7] = system: insulin‐induced tyrosine phosphorylation of IR in HT‐29/GFP cells; experiment: In vitro signal transduction assay; assay type: cell-based, human; conditions: 10 nmol/L, 2 hours
Method in brief: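 HT-29/GFP colon cancer cells in culture exposed to test compound, then stimulated with human IGF-1 or human insulin; receptor tyrosine phosphorylation and downstream signalling assessed across a concentration series.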

[8] = patients, 37.5 and 50 mg, 1 and 2 h post‐dose
[9] = male, SCID, mouse, plasma, po, 20 mg/kg

SMILES: Cc1ccsc1C(=O)Nc1cc(CN2CCN(C(=O)CO)CC2)ccc1/C=C/c1n[nH]c2ccccc12 [KW‐2450]
- Patients with insulin values above the upper limit of quantitation (300 μU/mL) ([1]; 37.5‐mg cohort): five
- Patients with insulin values above the upper limit of quantitation (300 μU/mL) ([1]; 50‐mg cohort): three
- Fasting glucose [1, 8]: Elevations in fasting glucose
- Fasting insulin [1, 8]: Elevations
- Mean area under the plasma concentration–time curve from time 0 to 24 h ([2]; oral 2 mg/kg): 136 ng/h/mL
- Mean maximum plasma concentration ([2]; oral 2 mg/kg): 37.4 ng/mL
- Mean area under the plasma concentration–time curve from time 0 to 24 h ([2]; oral 10 mg/kg): 1320 ng/h/mL
- Mean maximum plasma concentration ([2]; oral 10 mg/kg): 568 ng/mL
- Mean area under the plasma concentration–time curve from time 0 to 24 h ([2]; oral 20 mg/kg): 3190 ng/h/mL
- Mean maximum plasma concentration ([2]; oral 20 mg/kg): 1510 ng/mL
- Tmax [2, 9]: 15 to 60 min
- half-life [2, 9]: 223 to 239 min
- Anorexia, treatment‐related, Grade 1–2 ([3]; 37.5 mg/day (n = 7)): 2 (28.6) No. of patients (%)
- Anorexia, treatment‐related, Grade 3 ([3]; 37.5 mg/day (n = 7)): 0 (0.0) No. of patients (%)
- Constipation, treatment‐related, Grade 1–2 ([3]; 37.5 mg/day (n = 7)): 1 (14.3) No. of patients (%)
- Constipation, treatment‐related, Grade 3 ([3]; 37.5 mg/day (n = 7)): 0 (0.0) No. of patients (%)
- Decreased appetite, treatment‐related, Grade 1–2 ([3]; 37.5 mg/day (n = 7)): 0 (0.0) No. of patients (%)
- Decreased appetite, treatment‐related, Grade 3 ([3]; 37.5 mg/day (n = 7)): 0 (0.0) No. of patients (%)
- Diarrhea, treatment‐related, Grade 1–2 ([3]; 37.5 mg/day (n = 7)): 0 (0.0) No. of patients (%)
- Diarrhea, treatment‐related, Grade 3 ([3]; 37.5 mg/day (n = 7)): 0 (0.0) No. of patients (%)
- Dizziness, treatment‐related, Grade 1–2 ([3]; 37.5 mg/day (n = 7)): 1 (14.3) No. of patients (%)
- Dizziness, treatment‐related, Grade 3 ([3]; 37.5 mg/day (n = 7)): 0 (0.0) No. of patients (%)
- Fatigue, treatment‐related, Grade 1–2 ([3]; 37.5 mg/day (n = 7)): 4 (57.1) No. of patients (%)
- Fatigue, treatment‐related, Grade 3 ([3]; 37.5 mg/day (n = 7)): 0 (0.0) No. of patients (%)
- Hyperglycemia, treatment‐related, Grade 1–2 ([3]; 37.5 mg/day (n = 7)): 1 (14.3) No. of patients (%)
- Hyperglycemia, treatment‐related, Grade 3 ([3]; 37.5 mg/day (n = 7)): 0 (0.0) No. of patients (%)
- Mucosal inflammation, treatment‐related, Grade 1–2 ([3]; 37.5 mg/day (n = 7)): 1 (14.3) No. of patients (%)
- Mucosal inflammation, treatment‐related, Grade 3 ([3]; 37.5 mg/day (n = 7)): 0 (0.0) No. of patients (%)
- Nausea, treatment‐related, Grade 1–2 ([3]; 37.5 mg/day (n = 7)): 2 (28.6) No. of patients (%)
- Nausea, treatment‐related, Grade 3 ([3]; 37.5 mg/day (n = 7)): 0 (0.0) No. of patients (%)
- Pain, treatment‐related, Grade 1–2 ([3]; 37.5 mg/day (n = 7)): 0 (0.0) No. of patients (%)
- Pain, treatment‐related, Grade 3 ([3]; 37.5 mg/day (n = 7)): 0 (0.0) No. of patients (%)
- Rash, treatment‐related, Grade 1–2 ([3]; 37.5 mg/day (n = 7)): 1 (14.3) No. of patients (%)
- Rash, treatment‐related, Grade 3 ([3]; 37.5 mg/day (n = 7)): 1 (14.3) No. of patients (%)
- Vomiting, treatment‐related, Grade 1–2 ([3]; 37.5 mg/day (n = 7)): 1 (14.3) No. of patients (%)
- Vomiting, treatment‐related, Grade 3 ([3]; 37.5 mg/day (n = 7)): 0 (0.0) No. of patients (%)
- Patients with dose‐limiting toxicity ([3]; 37.5 mg/day, one of seven patients, grade 3 rash): 14.3%
- Anorexia, treatment‐related, Grade 1–2 ([3]; 50 mg/day (n = 6)): 0 (0.0) No. of patients (%)
- Anorexia, treatment‐related, Grade 3 ([3]; 50 mg/day (n = 6)): 0 (0.0) No. of patients (%)
- Constipation, treatment‐related, Grade 1–2 ([3]; 50 mg/day (n = 6)): 1 (16.7) No. of patients (%)
- Constipation, treatment‐related, Grade 3 ([3]; 50 mg/day (n = 6)): 0 (0.0) No. of patients (%)
- Decreased appetite, treatment‐related, Grade 1–2 ([3]; 50 mg/day (n = 6)): 3 (50.0) No. of patients (%)
- Decreased appetite, treatment‐related, Grade 3 ([3]; 50 mg/day (n = 6)): 0 (0.0) No. of patients (%)
- Diarrhea, treatment‐related, Grade 1–2 ([3]; 50 mg/day (n = 6)): 2 (33.3) No. of patients (%)
- Diarrhea, treatment‐related, Grade 3 ([3]; 50 mg/day (n = 6)): 0 (0.0) No. of patients (%)
- Dizziness, treatment‐related, Grade 1–2 ([3]; 50 mg/day (n = 6)): 2 (33.3) No. of patients (%)
- Dizziness, treatment‐related, Grade 3 ([3]; 50 mg/day (n = 6)): 0 (0.0) No. of patients (%)
- Fatigue, treatment‐related, Grade 1–2 ([3]; 50 mg/day (n = 6)): 4 (66.7) No. of patients (%)
- Fatigue, treatment‐related, Grade 3 ([3]; 50 mg/day (n = 6)): 0 (0.0) No. of patients (%)
- Hyperglycemia, treatment‐related, Grade 1–2 ([3]; 50 mg/day (n = 6)): 2 (33.3) No. of patients (%)
- Hyperglycemia, treatment‐related, Grade 3 ([3]; 50 mg/day (n = 6)): 2 (33.3) No. of patients (%)
- Mucosal inflammation, treatment‐related, Grade 1–2 ([3]; 50 mg/day (n = 6)): 1 (16.7) No. of patients (%)
- Mucosal inflammation, treatment‐related, Grade 3 ([3]; 50 mg/day (n = 6)): 0 (0.0) No. of patients (%)
- Nausea, treatment‐related, Grade 1–2 ([3]; 50 mg/day (n = 6)): 4 (66.7) No. of patients (%)
- Nausea, treatment‐related, Grade 3 ([3]; 50 mg/day (n = 6)): 0 (0.0) No. of patients (%)
- Pain, treatment‐related, Grade 1–2 ([3]; 50 mg/day (n = 6)): 2 (33.3) No. of patients (%)
- Pain, treatment‐related, Grade 3 ([3]; 50 mg/day (n = 6)): 0 (0.0) No. of patients (%)
- Rash, treatment‐related, Grade 1–2 ([3]; 50 mg/day (n = 6)): 0 (0.0) No. of patients (%)
- Rash, treatment‐related, Grade 3 ([3]; 50 mg/day (n = 6)): 0 (0.0) No. of patients (%)
- Vomiting, treatment‐related, Grade 1–2 ([3]; 50 mg/day (n = 6)): 1 (16.7) No. of patients (%)
- Vomiting, treatment‐related, Grade 3 ([3]; 50 mg/day (n = 6)): 0 (0.0) No. of patients (%)
- Patients with dose‐limiting toxicity ([3]; 50 mg/day, two of six patients, grade 3 non‐fasting hyperglycemia): 33.3%
- Anorexia, treatment‐related, Grade 1–2 ([3]; Total (n = 13)): 2 (15.4) No. of patients (%)
- Anorexia, treatment‐related, Grade 3 ([3]; Total (n = 13)): 0 (0.0) No. of patients (%)
- Constipation, treatment‐related, Grade 1–2 ([3]; Total (n = 13)): 2 (15.4) No. of patients (%)
- Constipation, treatment‐related, Grade 3 ([3]; Total (n = 13)): 0 (0.0) No. of patients (%)
- Decreased appetite, treatment‐related, Grade 1–2 ([3]; Total (n = 13)): 3 (23.1) No. of patients (%)
- Decreased appetite, treatment‐related, Grade 3 ([3]; Total (n = 13)): 0 (0.0) No. of patients (%)
- Diarrhea, treatment‐related, Grade 1–2 ([3]; Total (n = 13)): 2 (15.4) No. of patients (%)
- Diarrhea, treatment‐related, Grade 3 ([3]; Total (n = 13)): 0 (0.0) No. of patients (%)
- Dizziness, treatment‐related, Grade 1–2 ([3]; Total (n = 13)): 3 (23.1) No. of patients (%)
- Dizziness, treatment‐related, Grade 3 ([3]; Total (n = 13)): 0 (0.0) No. of patients (%)
- Fatigue, treatment‐related, Grade 1–2 ([3]; Total (n = 13)): 8 (61.5) No. of patients (%)
- Fatigue, treatment‐related, Grade 3 ([3]; Total (n = 13)): 0 (0.0) No. of patients (%)
- Hyperglycemia, treatment‐related, Grade 1–2 ([3]; Total (n = 13)): 3 (23.1) No. of patients (%)
- Hyperglycemia, treatment‐related, Grade 3 ([3]; Total (n = 13)): 2 (15.4) No. of patients (%)
- Mucosal inflammation, treatment‐related, Grade 1–2 ([3]; Total (n = 13)): 2 (15.4) No. of patients (%)
- Mucosal inflammation, treatment‐related, Grade 3 ([3]; Total (n = 13)): 0 (0.0) No. of patients (%)
- Nausea, treatment‐related, Grade 1–2 ([3]; Total (n = 13)): 6 (46.2) No. of patients (%)
- Nausea, treatment‐related, Grade 3 ([3]; Total (n = 13)): 0 (0.0) No. of patients (%)
- Pain, treatment‐related, Grade 1–2 ([3]; Total (n = 13)): 2 (15.4) No. of patients (%)
- Pain, treatment‐related, Grade 3 ([3]; Total (n = 13)): 0 (0.0) No. of patients (%)
- Vomiting, treatment‐related, Grade 1–2 ([3]; Total (n = 13)): 2 (15.4) No. of patients (%)
- Vomiting, treatment‐related, Grade 3 ([3]; Total (n = 13)): 0 (0.0) No. of patients (%)
- Maximum tolerated dose (MTD) ([3]; once daily orally, continuous): 37.5 mg
- Recommended phase II dose (RP2D) ([3]; oral, once daily): 37.5 mg/day
- GI50 [4]: 11 to 19 nM
- Correlation of degree of in vitro inhibition with that induced by anti‐IGF‐1 antibody KM1468 [5]: highly correlated
- Inhibition at 100 nmol/L [6]: 63.2%
- Inhibition of insulin‐induced tyrosine phosphorylation of IR [7]: significant degree of inhibition
